Test results as given in ChEMBL document CHEMBL1122589 (J Med Chem, 1984).
Calls of active or inactive are those of the source. No cut-off for these calls is given here.

Columns and labels:
[1] = species: Mus musculus; experiment: Percentage increase in life span of drug-treated tumor bearing controls was determined; format: functional
In short: (§1)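 Survival of drug-treated mice bearing ip-inoculated leukemia was compared with untreated tumor-bearing controls. The result is expressed as percentage increase in life span (ILS), and a value above 20% was taken as statistically significant.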

[2] = test system: P388; experiment: Dose of drug given intraperitoneally on days 1, 5, and 9 that provides the highest ILS value in mice bearing 10E6 ip inoculated P388 leukemia cells in vivo
[3] = test system: Nucleic Acid; experiment: Binding constant for DNA by ethidium bromide displacement; format: nucleic-acid assay
[4] = test system: L1210; experiment: In vitro concentration required to inhibit the growth of L1210 cells in culture by 50% following a 48 hr exposure.; format: functional; settings: Mus musculus, L1210, 48 h; read-out: ID50 (the source's name)
[5] = test system: L1210; experiment: Dose of drug given intraperitoneally on a qd 1-5 schedule that provides the highest ILS value in mice bearing 10E6 ip inoculated L1210 leukemia cells; format: functional, Mus musculus
In short: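 Mice inoculated ip with 10⁶ L1210 leukemia cells; drug given ip daily on days 1-5 (qd 1-5). Optimal dose, in mg/kg/day, is the dose giving the highest increase in life span (ILS).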

[6] = test system: L1210; experiment: Potency against L1210 leukemia cells in culture in vitro according to the NCI protocols Nanomolar concentration required to inhibit the growth of L1210 cells in culture by 50% following a 48 hr exposure; format: functional; settings: Mus musculus, L1210, 48 h; read-out: ID50 (the source's name)
In short: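 L1210 leukaemia cells were grown in culture and exposed to drug for 48 h. The value is the drug concentration giving 50% growth inhibition, expressed in nanomolar.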

[7] = Dissociation constant in aqueous DMF.; format: physicochemical
In short: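 pKa obtained by UV spectroscopy in 20% aqueous DMF.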

[8] = species: Mus musculus; experiment: Percentage increase in life span of drug-treated tumor bearing controls was determined; IN- Inactive at the highest dose tested; format: functional, organism-based
[9] = species: Mus musculus; experiment: Percentage increase in life span of drug-treated tumor bearing controls was determined no. in parentheses =no. of animals out of a 6 group that survived indefinitely; format: functional; in short: as §1
[10] = species: Mus musculus; experiment: Percentage increase in life span of drug-treated tumor bearing controls was determined no. in parentheses are the animals (out of a group of 6) that survived indefinitely; format: functional; in short: as §1
[11] = test system: Mus musculus; experiment: Dose of drug given intraperitoneally on days 1, 5, and 9 that provides the highest ILS value in mice bearing 10E6 ip inoculated P388 leukemia cells in vivo

| SMILES | ILS [1] [%] | OD [2] [mg/kg] | Log K [3] | IC50 [4] [nM] | OD [5] [mg/kg] | further results |
| --- | --- | --- | --- | --- | --- | --- |
| CCNc1cc(NS(C)(=O)=O)ccc1Nc1c2ccccc2nc2ccccc12 | 69 | 45 | 6.54 | 229 |  |  |
| CS(=O)(=O)Nc1ccc(Nc2c3ccccc3nc3ccccc23)cc1 | 107 |  |  | 35 | 45 |  |
| CCCCCCNc1cc(NS(C)(=O)=O)ccc1Nc1c2ccccc2nc2ccccc12 |  | 60 | 6.36 | 136 |  |  |
| CCCCCCS(=O)(=O)Nc1ccc(Nc2c3ccccc3nc3ccccc23)c(NC)c1 | 36 | 100 | 6.41 | 443 |  |  |
| CCCS(=O)(=O)Nc1ccc(Nc2c3ccccc3nc3ccccc23)c(NC)c1 | 73 | 20 | 6.61 | 86 |  |  |
| CS(=O)(=O)Nc1ccc(Nc2c3ccccc3nc3ccccc23)c(N2CCOCC2)c1 |  | 100 | 5.26 | > 1600 |  |  |
| CCCCCNc1cc(NS(C)(=O)=O)ccc1Nc1c2ccccc2nc2ccccc12 |  | 30 | 6.42 |  |  | IC50 [6]: 117 nM |
| CCCCCCCCS(=O)(=O)Nc1ccc(Nc2c3ccccc3nc3ccccc23)c(NC)c1 | 42 | 30 | 6.51 | 217 |  |  |
| CCCCNc1cc(NS(C)(=O)=O)ccc1Nc1c2ccccc2nc2ccccc12 |  | 45 | 6.36 | 185 |  |  |
| CS(=O)(=O)Nc1ccc(Nc2c3ccccc3nc3ccccc23)c(O)c1 | 88 |  | 5.53 | 4000 | 25 | pKa [7]: 7.56 |
| CS(=O)(=O)Nc1ccc(Nc2c3ccccc3nc3ccccc23)c([N+](=O)[O-])c1 |  |  | 5.61 | 9000 | >500 | ILS [8]: inactive |
| CN(CCO)c1cc(NS(C)(=O)=O)ccc1Nc1c2ccccc2nc2ccccc12 |  | 100 | 5.52 | 1400 |  | ILS [9]: 100% |
| CCN(CC)c1cc(NS(C)(=O)=O)ccc1Nc1c2ccccc2nc2ccccc12 |  | 100 | 5.35 | 4600 |  |  |
| CNc1cc(NS(C)(=O)=O)ccc1Nc1c2ccccc2nc2ccccc12 |  |  | 6.42 | 71 |  | ILS [10]: 152%; OD [11]: 13.3 mg/kg |
| CCCCCCCNc1cc(NS(C)(=O)=O)ccc1Nc1c2ccccc2nc2ccccc12 |  | 45 | 6.54 | 181 |  |  |
| Cc1cc(NS(C)(=O)=O)ccc1Nc1c2ccccc2nc2ccccc12 | 106 |  | 5.74 | 120 | 97 |  |
| CS(=O)(=O)Nc1ccc(Nc2c3ccccc3nc3ccccc23)c(NCC(O)CO)c1 (stereo unspecified) | 84 | 45 | 6.71 | 219 |  |  |
| CCCNc1cc(NS(C)(=O)=O)ccc1Nc1c2ccccc2nc2ccccc12 |  | 66 | 6.57 | 286 |  |  |

| SMILES | ILS [1] [%] | OD [2] [mg/kg] | Log K [3] | IC50 [4] [nM] | OD [5] [mg/kg] | further results |
| --- | --- | --- | --- | --- | --- | --- |
| CS(=O)(=O)Nc1ccc(Nc2c3ccccc3nc3ccccc23)c(N2CCCCC2)c1 |  | 100 | 5.69 | > 1600 |  |  |
| CS(=O)(=O)Nc1ccc(Nc2c3ccccc3nc3ccccc23)c(N2CCCC2)c1 |  | 45 | 5.49 | 1300 |  |  |
| CS(=O)(=O)Nc1ccc(Nc2c3ccccc3nc3ccccc23)c(N)c1 | 106 |  | 6.28 | 1200 | 45 |  |
| CCOc1cc(NS(C)(=O)=O)ccc1Nc1c2ccccc2nc2ccccc12 | 29 |  | 5.68 | 600 | 250 | pKa [7]: 7.55 |
| CN(C)c1cc(NS(C)(=O)=O)ccc1Nc1c2ccccc2nc2ccccc12 |  | 166 |  |  |  | ILS [9]: 210% |
| CS(=O)(=O)Nc1ccc(Nc2c3ccccc3nc3ccccc23)c(NC2CCCCC2)c1 |  | 45 | 6.3 | 470 |  |  |
| CS(=O)(=O)Nc1ccc(Nc2c3ccccc3nc3ccccc23)c(Cl)c1 |  |  | 5.45 | 1300 | >500 |  |
| CS(=O)(=O)Nc1ccc(Nc2c3ccccc3nc3ccccc23)c(NCCO)c1 | 89 | 45 | 6.49 | 86 |  |  |
| CC(=O)NNc1cc(NS(C)(=O)=O)ccc1Nc1c2ccccc2nc2ccccc12 |  |  | 5.89 | > 1500 |  |  |
| CCCCCCCS(=O)(=O)Nc1ccc(Nc2c3ccccc3nc3ccccc23)c(NC)c1 | 47 | 45 | 6.44 | 397 |  |  |
| CCS(=O)(=O)Nc1ccc(Nc2c3ccccc3nc3ccccc23)c(NC)c1 | 99 | 13.3 | 6.62 | 43 |  |  |
| CS(=O)(=O)Nc1ccc(Nc2c3ccccc3nc3ccccc23)c(OCCO)c1 | 67 |  | 5.91 | > 1700 | 62.5 | pKa [7]: 7.53 |
| CC(C)Oc1cc(NS(C)(=O)=O)ccc1N=c1c2ccccc2[nH]c2ccccc12 |  |  | 5.17 | > 1700 | >500 | pKa [7]: 7.51 |
| CCCCS(=O)(=O)Nc1ccc(Nc2c3ccccc3nc3ccccc23)c(NC)c1 | 67 | 45 | 6.66 | 102 |  |  |
| COc1cc(NS(C)(=O)=O)ccc1Nc1c2ccccc2nc2ccccc12 [AMSACRINE] | 114 |  | 5.57 |  | 6.7 |  |
| CCCCCS(=O)(=O)Nc1ccc(Nc2c3ccccc3nc3ccccc23)c(NC)c1 | 61 | 20 | 6.58 | 144 |  |  |
| CS(=O)(=O)Nc1ccc(Nc2c3ccccc3nc3ccccc23)c(F)c1 |  |  | 5.65 | 800 | >500 | pKa [7]: 6.62 |
